Autophagy mod: autophagy modulation, high-content screen | 190,000 compounds, 0.98% hits | MEF GFP-LC3 puncta imaging; test concentration mostly 10 µM | calls only at 10 µM (by protocol) | AID 463193;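 active = percentage of spot-positive cells more than 3 SD above its plate mean, without a fluorescence outlier flag or 80% toxicity; inconclusive = no clear call, values can overlap the other calls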;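 note: spot-positive cell cutoff set from DMSO-treated cells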
Ins promoter up: MIN6 insulin promoter up-regulation | MIN6 insulin promoter-GFP reporter, high-content imaging; active compounds read high | z-score at 5 µM | 190,000 compounds, 0.3% hits;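 active = z-score above 3 at 5 µM with at least 500 cells counted in the well; inconclusive = wells under 500 cells, flagged as cytotoxic or low count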
Insulin prom inh: TRM-6 insulin promoter activity inhibition. TRM-6 cells (human fetal islet line), insulin promoter-eGFP reporter, imaging; reporter expression induced with tamoxifen. inhibition, % at 2 µM. 130,000 compounds, 0.9% hits. AID 1273;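 active = inhibition above the mean plus 3 SD, with well images judged a real hit on visual review, cut at about 60% in these data, passing the limit was not always enough; inconclusive = inhibition over the cutoff but images rejected on review; inactive = inhibition not above the cutoff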
PERK inh: inhibitors of human PERK kinase. CHO PERK-DD fusion, SEAP luminescence translation reporter. inhibition, % at 5.6 µM. 220,000 compounds, 0.17% hits. AID 1416;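 active = inhibition above the mean inhibition of all tested compounds plus 3 SD, set separately per screening campaign, cut at about 2.9% in these data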;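 note: PERK kinase domain activated by AP20187 dimerizer at 100 nM; 0% = DMSO with dimerizer and 100% = rapamycin at 8.4 µM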
Target sequence (Q9NZJ5 whole entry, looked up, the tested form may be a part): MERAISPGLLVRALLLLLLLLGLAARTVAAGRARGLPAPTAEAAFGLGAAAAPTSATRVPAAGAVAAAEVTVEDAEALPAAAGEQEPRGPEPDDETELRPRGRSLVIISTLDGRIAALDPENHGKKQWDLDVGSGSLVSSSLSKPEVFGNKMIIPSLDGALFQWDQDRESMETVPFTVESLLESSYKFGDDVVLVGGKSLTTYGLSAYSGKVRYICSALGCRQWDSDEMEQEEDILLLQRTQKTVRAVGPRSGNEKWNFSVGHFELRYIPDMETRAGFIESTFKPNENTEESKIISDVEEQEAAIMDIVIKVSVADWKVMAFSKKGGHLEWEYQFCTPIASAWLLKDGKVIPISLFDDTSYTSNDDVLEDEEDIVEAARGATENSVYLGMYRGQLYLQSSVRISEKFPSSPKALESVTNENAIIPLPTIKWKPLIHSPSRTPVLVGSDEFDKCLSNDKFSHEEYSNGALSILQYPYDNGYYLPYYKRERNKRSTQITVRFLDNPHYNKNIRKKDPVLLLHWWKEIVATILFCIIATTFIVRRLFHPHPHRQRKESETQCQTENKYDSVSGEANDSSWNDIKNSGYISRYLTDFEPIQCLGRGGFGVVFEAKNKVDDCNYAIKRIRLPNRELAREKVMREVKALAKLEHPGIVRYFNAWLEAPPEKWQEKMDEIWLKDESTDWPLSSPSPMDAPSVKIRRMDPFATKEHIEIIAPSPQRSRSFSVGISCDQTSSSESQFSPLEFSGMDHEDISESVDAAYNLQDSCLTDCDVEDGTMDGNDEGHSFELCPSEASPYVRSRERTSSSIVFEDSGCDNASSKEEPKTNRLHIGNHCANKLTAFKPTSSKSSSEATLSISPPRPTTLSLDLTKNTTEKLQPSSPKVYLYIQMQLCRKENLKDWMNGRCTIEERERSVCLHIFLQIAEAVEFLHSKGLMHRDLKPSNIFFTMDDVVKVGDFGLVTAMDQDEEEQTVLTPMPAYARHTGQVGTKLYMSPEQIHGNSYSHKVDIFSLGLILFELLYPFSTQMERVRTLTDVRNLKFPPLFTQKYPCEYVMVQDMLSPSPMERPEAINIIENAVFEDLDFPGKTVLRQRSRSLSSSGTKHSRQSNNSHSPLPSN
Dynein cargo inh: blocks dynein driven cargo transport along microtubules | AID 1381 | 3617.4 mouse cells, GR-EGFP nuclear translocation imaging; test concentration mostly 20 µM; stimulated with dexamethasone, 1 µM; active compounds read low | 220,000 compounds, 0.47% hits | z-score, hits read low;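 active = plate z-score of nuclear minus cytoplasmic receptor signal below a set negative limit, without overly bright fluorescence or cell loss, cut at about -3.5 in these data, passing the limit was not always enough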;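 note: z-score of nuclear minus cytoplasmic ring GR-EGFP intensity difference per well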
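Also added – dexamethasone, 1.0 µM final · Buffer or medium – tet-free, stripped-serum medium · Schedule – induction 48 h, compound 1 h, agonist 30 min · Detection – formaldehyde fixation, Hoechst nuclear stain, 10x automated fluorescence imaging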
* marks the source's active call; other numbers are inactive results; i = inactive; ? = inconclusive; · = no result shown; + = active, no number. A selection: hits, their analogues and other compounds. The true share with any hit is near 2.1%.

SMILES	Autophagy mod	Ins promoter up	Insulin prom inh	PERK inh	Dynein cargo inh
Cn1nccc1NC(=O)Nc1ccc(Cl)cc1	·	·	·	2	1.3
Cc1cc(NC(=O)c2cc(-c3ccc(C)s3)nc3ccccc23)no1	i	1.2	·	1	0.077
O=c1[nH]c(CN2CCc3ccccc3C2)nc2ccccc12	i	0.54	39	0	0.18
Cc1ccc(C(=O)N2CCSC2=S)cc1	i	0.42	·	1	-0.74
CCC(=O)Nc1cc(C)c(NC(=O)C23CC4CC(CC(C4)C2)C3)cn1	i	·	76*	0	-0.53
Cc1onc(-c2ccccc2)c1C(=O)N1CCN(C/C=C/c2ccccc2)CC1	i	-0.79	·	0	-0.77
Cc1ccc(NC(=O)CN2C(=O)N/C(=C/c3ccc(C)s3)C2=O)cc1	+	1	-58	1	-1.2
Cc1ccc(NC(=O)CSc2nnc(Cc3ccccc3)o2)c(C)c1	i	0.84	-7	0	1.9
COc1ccc(S(=O)(=O)NCC(=O)O)cc1C(=O)NC1CCCCC1	i	0.22	-26	1	2.9
COc1ccc(-c2nc(C)c(C(C)=O)n2O)cc1	i	-0.42	35	1	-0.29
O=C(NCc1ccccc1)C(c1ccc(F)cc1)N(Cc1ccc2c(c1)OCO2)C(=O)Cn1nnc(-c2cccs2)n1 (stereo not given)	i	·	52	1	-0.42
N#Cc1cccc(NC(=O)CSc2ccccc2)c1	i	-0.19	9	2	-0.23
Cc1c(O)ccc2c3c(c(=O)oc12)CCCC3	i	0.32	·	3.7*	0.046
O=c1ccc(Cl)cn1Cc1ccccc1F	i	·	-56	1	-0.6
Cc1ccc(N=Nc2c(N)nn3c(C)cc(C)nc23)cc1	i	·	82*	-2	0.6
COc1cc(CC(=O)OCC(=O)Nc2cc([N+](=O)[O-])ccc2Cl)cc(OC)c1OC	i	0.71	·	1	-1.2
COC(=O)[C@@]1(Cc2ccc(OC)cc2)[C@H]2c3cc(C(=O)N(C)C)n(CCc4ccc(OC)c(Br)c4)c3C[C@H]2CN1C(=O)c1ccccc1	i	-0.15	5	-1	-0.038
CCCNC(=O)N1CCC(C(=O)c2ccc(F)cc2)CC1	i	-0.44	26	0	-0.75
Nc1ccccc1SSc1ccccc1N	·	-0.77	·	0	0.86
O=C(CN1C(=O)C2C3C=CC(C3)C2C1=O)Nc1cccc(S(=O)(=O)N2CCCC2)c1 (stereo not given)	i	0.33	100*	0	0.41
CC(/C=N/NC(=O)Cc1cccs1)=C\c1ccccc1	i	-0.04	-8	-1	0.42
Cc1ccc(Cn2c(=N)n(CC(=O)c3ccccc3)c3ccccc32)cc1	+	-6.3	·	0	2.7
COc1ccc(NC(=O)CSc2nnc(-c3cccs3)n2C)cc1OC	i	3.5*	-15	0	-1.3
c1csc(-c2cn3ccc4ccccc4c3n2)c1	i	1.3	86*	1	-0.66
Cc1cc(/C=N/n2c(COc3ccccc3)nc3ccccc3c2=O)c(O)c([N+](=O)[O-])c1	i	·	·	0	0.28
SMILES	Autophagy mod	Ins promoter up	Insulin prom inh	PERK inh	Dynein cargo inh
O=C(CN1C(=O)S/C(=C\C=C\c2ccccc2)C1=O)Nc1ccccc1C(=O)O	·	-0.29	·	2	-0.4
COc1cc(NC(=O)c2cccc(Cl)c2)ccc1NC(=O)c1cccs1	+	·	33	0	0.95
CN(C)C(=O)C1CCC(=O)N1Cc1cccs1 (stereo not given)	i	1.1	35	1	0.94
O=C(NNc1ncc(C(F)(F)F)cc1Cl)c1c(Cl)cccc1Cl	+	1.5	26	0	3.5
COc1ccc(Cl)cc1-c1nc(-c2ccncc2)no1	i	0.45	81*	0	-0.1
CCC(=O)Nc1nonc1-c1nc2ccccc2n1Cc1cccc2ccccc12	+	·	-92	-1	-0.36
OC(COC(c1ccc(Cl)cc1)c1ccc(Cl)cc1)CN1CCc2ccccc2C1 (stereo not given)	i	-1.2	-33	-1	-0.7
CCOC(=O)N1CCC(N2CCN(S(=O)(=O)c3ccc(C)cc3)CC2)CC1	i	-0.39	67*	-2	-0.2
NC(=O)CC[C@H](NC(=O)c1ccc(F)cc1)C(=O)OCC(=O)NCc1ccc(F)cc1	i	0.16	·	2	0.27
CC(=O)Nc1ccc(NS(=O)(=O)c2ccccc2)cc1	+	·	·	0	-1.5
Cc1ccc(N)c(C(O)(C(F)(F)F)C(F)(F)F)c1	+	0.61	·	2	-1
N#CCSc1ccc(-c2nc3ccccc3[nH]2)cn1	i	·	90*	1	1
CCc1ccc(CN(C)C(=O)CCc2nc3ccccc3n(-c3ccc(OC)cc3)c2=O)cc1	i	-0.68	·	0	2.6
Cc1nn(CC#N)c(=O)n1-c1ccc(C(C)C)cc1	i	0.59	·	2	0.91
O=C(NNC(=O)C1CCCN(S(=O)(=O)c2ccc3ccccc3c2)C1)C1CC1 (stereo not given)	i	·	48	4.3*	-0.63
CC(=O)NC1C(=O)N=C(SC(C)C(=O)Nc2cccc(Cl)c2)NC1=O (stereo not given)	i	-0.4	·	0	0.42
CCOc1ccccc1NC(=O)C1CCN(C(=O)c2cccs2)CC1	+	0.02	·	-1	-1.2
COCCN1C(=O)/C(=C/c2ccc(N3CCCC3)cc2C)SC1=S	+	·	-456	1	-2.1
CCOC(=O)N1CCC(N2C(=O)c3ccccc3C2Nc2ccc(S(=O)(=O)N3CCOCC3)cc2)CC1 (stereo not given)	i	-0.58	·	1	-0.15
COc1cc2c(cc1OC)C(Nc1ccccc1)=NC(C)(C)C2	i	-1.4	43	0	-0.93
O=C(CN1CCCCCC1)Nc1ccc(S(=O)(=O)N2CCOCC2)cc1	i	·	·	1	-0.55
Cc1ccc(S(=O)(=O)N2c3ccccc3CC2C)cc1 (stereo not given)	i	-1.2	·	2	-0.11
CC(C)CC(C(=O)Nc1ccccc1)N1C(=O)C2C3C=CC(C3)C2C1=O (stereo not given)	i	-0.05	·	1	-0.14
O=C(Nc1cccnc1)c1ccc(-c2ccc(Cl)cc2)o1	+	0.06	6	0	0.24
Cc1c(N=C2N=C(NC(=O)c3cccs3)c3ccccc32)c(=O)n(-c2ccccc2)n1C	+	·	·	1	-0.93
SMILES	Autophagy mod	Ins promoter up	Insulin prom inh	PERK inh	Dynein cargo inh
Cc1cccc(CN2CCN(Cc3cccc(-n4cccn4)c3)CC2CCO)n1 (stereo not given)	+	·	·	0	-0.5
CCN(CC)CCNC(=O)c1cccc(NC(=O)C(=O)c2cc(Br)ccc2NC(C)=O)c1	+	-2	67	0	0.13
Cc1cc(C)c(S(=O)(=O)Nc2ccnc(-c3cccnc3)n2)c(C)c1	i	0.45	·	1	-0.82
CC1(C)Oc2ccc(C(=O)NC3CCCC3)cc2N(CC(=O)N2CCOCC2)C1=O	+	0.64	·	0	-0.16
N#CC(C(=O)NCc1ccccc1)c1nc2ccccc2nc1N1CCCC1 (stereo not given)	+	1.7	14	0	1.8
CC(C)N(Cc1ccccc1)C(=O)CCc1ccccc1	i	0.18	-12	1	-0.24
CCOC(=O)CCS(=O)(=O)c1ccc(-c2ccc(S(=O)(=O)CCC(=O)OCC)cc2)cc1	i	-0.39	·	0	-0.22

Assay outcomes: PubChem BioAssay, several laboratories
